Measurements from ChEMBL document CHEMBL3785031, “Discovery of small-molecule nonpeptide antagonists of nociceptin/orphanin FQ receptor: The studies of design, synthesis, and structure-activity relationships for (4-arylpiperidine substituted-methyl)-[bicyclic (hetero)cycloalkanobenzene] derivatives” (Eur J Med Chem, 2016).

Columns and labels:
Mu-type opioid receptor = Mu-type opioid receptor (Homo sapiens, UniProt P35372); test: Displacement of [3H]DAMGO from human mu opioid receptor expressed in CHOK1 cells after 45 mins by scintillation proximity assay; format: cell-based, CHO-K1
Mu-type opioid receptor, sequence (P35372 whole entry): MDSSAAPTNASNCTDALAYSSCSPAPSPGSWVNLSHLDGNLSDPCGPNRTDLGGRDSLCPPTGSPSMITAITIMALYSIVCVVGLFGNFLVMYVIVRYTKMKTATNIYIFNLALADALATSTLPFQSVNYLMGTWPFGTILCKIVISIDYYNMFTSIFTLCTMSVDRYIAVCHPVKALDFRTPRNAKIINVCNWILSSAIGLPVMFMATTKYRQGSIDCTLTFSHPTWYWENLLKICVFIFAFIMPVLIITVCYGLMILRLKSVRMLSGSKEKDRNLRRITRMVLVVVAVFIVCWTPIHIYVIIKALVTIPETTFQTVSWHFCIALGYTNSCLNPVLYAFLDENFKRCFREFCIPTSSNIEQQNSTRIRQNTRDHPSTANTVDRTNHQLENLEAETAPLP

Nociceptin receptor [1] = molecular target: T1, Nociceptin receptor (Homo sapiens, UniProt P41146); test: Displacement of [3H]N/OFQ from human NOP receptor expressed in HEK293 cells after 45 mins by scintillation proximity assay; format: cell-based
T1 sequence (P41146 whole entry): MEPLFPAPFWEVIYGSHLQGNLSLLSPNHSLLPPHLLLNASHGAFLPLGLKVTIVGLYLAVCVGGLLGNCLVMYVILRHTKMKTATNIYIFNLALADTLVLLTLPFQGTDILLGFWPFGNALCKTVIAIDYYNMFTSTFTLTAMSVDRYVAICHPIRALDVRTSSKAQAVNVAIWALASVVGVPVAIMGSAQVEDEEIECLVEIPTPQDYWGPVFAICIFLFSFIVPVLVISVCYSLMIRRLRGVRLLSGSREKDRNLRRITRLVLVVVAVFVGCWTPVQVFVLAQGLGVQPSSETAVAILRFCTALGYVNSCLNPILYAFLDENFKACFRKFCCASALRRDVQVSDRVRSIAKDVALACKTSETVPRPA
Procedure, shortened: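 HEK-293 membranes bearing recombinant hNOP receptor (8.3 μg) were incubated at 25 °C for 45 min with 0.4 nM [3H]N/OFQ and WGA-SPA beads. Buffer was 50 mM HEPES, pH 7.4, with 10 mM MgCl2 and 1 mM EDTA. Six concentrations, 10⁻¹¹–10⁻⁵ M, were run in duplicate; NSB with 1 μM N/OFQ. IC50 by nonlinear regression; Ki = IC50/(1+[L]/KD), KD 0.135 nM.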

Nociceptin receptor [2] = molecular target: T1, Nociceptin receptor; test: Antagonist activity at human NOP receptor expressed in HEK293 cells assessed as inhibition of N/OFQ-induced [35S]GTPgammaS binding after 1.5 hrs by scintillation proximity assay; format: functional, cell-based
Procedure, shortened: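 Membranes from HEK-293 cells expressing hNOP receptor were incubated 1.5 h at 25 °C with 10 nM N/OFQ, 400 pM [35S]GTPγS, 5 μM GDP and WGA-SPA beads. Buffer was 20 mM HEPES, 100 mM NaCl, 5 mM MgCl2 and 1 mM EDTA, pH 7.4. Six compound concentrations from 0.1 nM to 10 μM were run in duplicate. Basal binding was measured without ligands; NSB with 10 μM unlabeled GTPγS. Read by scintillation counting; IC50 derived.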

[3] = Half life in human liver microsomes at 1 uM by HPLC-MS/MS analysis; format: ADME
Procedure, shortened: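 Substrate at 1.0 μM was incubated at 37 °C in pooled human liver microsomes (1.0 mg/mL protein) with 3.3 mM MgCl2, 0.1 M NaKHPO4 (pH 7.4) and an NADPH-regenerating system.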

HEK293 = test: Selectivity ratio of Ki for human mu opioid receptor expressed in CHOK1 cells to Ki for human NOP receptor expressed in HEK293 cells; format: cell-based
[4] = molecular target: Voltage-gated inwardly rectifying potassium channel KCNH2 (Homo sapiens, UniProt Q12809); test: Displacement of [3H]dofetilide from human ERG channel expressed in HEK293 cells after 60 mins by liquid scintillation counting method; format: cell-based
Voltage-gated inwardly rectifying potassium channel KCNH2, sequence (Q12809 whole entry): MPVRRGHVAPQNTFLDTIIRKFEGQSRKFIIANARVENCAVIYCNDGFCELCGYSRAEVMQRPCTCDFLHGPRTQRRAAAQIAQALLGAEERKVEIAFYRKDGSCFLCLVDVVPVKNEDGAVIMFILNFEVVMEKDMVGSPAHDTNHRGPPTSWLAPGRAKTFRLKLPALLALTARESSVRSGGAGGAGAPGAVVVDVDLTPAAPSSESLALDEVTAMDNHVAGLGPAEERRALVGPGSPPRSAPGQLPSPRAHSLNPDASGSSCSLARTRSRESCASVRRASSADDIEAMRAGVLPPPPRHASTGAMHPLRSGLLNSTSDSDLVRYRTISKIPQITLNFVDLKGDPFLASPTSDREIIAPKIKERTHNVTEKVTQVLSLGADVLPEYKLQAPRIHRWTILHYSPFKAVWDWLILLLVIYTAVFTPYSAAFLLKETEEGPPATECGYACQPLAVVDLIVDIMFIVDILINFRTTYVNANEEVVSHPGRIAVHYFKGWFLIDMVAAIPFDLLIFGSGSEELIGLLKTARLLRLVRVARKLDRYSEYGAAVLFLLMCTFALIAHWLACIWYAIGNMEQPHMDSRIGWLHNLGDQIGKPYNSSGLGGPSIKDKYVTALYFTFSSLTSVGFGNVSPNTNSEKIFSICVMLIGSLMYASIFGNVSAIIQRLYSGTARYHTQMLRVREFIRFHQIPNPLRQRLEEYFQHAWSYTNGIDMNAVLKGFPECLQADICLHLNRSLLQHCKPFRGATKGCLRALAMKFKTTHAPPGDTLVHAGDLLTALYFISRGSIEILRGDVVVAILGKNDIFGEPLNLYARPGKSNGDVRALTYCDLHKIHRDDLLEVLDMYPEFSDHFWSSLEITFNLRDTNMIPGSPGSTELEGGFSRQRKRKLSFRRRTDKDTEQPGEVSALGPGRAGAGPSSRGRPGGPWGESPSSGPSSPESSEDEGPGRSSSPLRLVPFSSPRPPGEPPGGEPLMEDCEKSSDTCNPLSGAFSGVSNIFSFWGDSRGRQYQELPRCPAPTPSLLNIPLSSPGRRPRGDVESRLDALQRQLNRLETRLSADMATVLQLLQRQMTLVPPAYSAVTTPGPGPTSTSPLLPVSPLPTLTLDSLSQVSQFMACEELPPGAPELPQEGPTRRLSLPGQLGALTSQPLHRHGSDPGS

hERG (KCNH2) = hERG (KCNH2) (Homo sapiens, UniProt Q12809); test: Displacement of [3H]dofetilide from human ERG channel expressed in HEK293 cells at 1 uM after 60 mins by liquid scintillation counting method; format: cell-based; settings: HEK293 cells that express hERG, probe [3H]dofetilide
hERG (KCNH2), sequence (Q12809 whole entry): as above

Row | SMILES | Ki (Mu-type opioid receptor) | Ki (Nociceptin receptor [1]) | IC50 (Nociceptin receptor [2]) | half-life at 1 µM [3] | Ratio Ki (HEK293) | IC50 [4] | inhibition at 1 h, 1 µM (hERG (KCNH2))
1 | O=C(C1Cc2ccccc2CN1)N1CCC2(CCc3ccccc32)CC1 (stereo not drawn) | > 450 nM | > 250 nM |  |  |  |  | 
2 | Cc1cc(F)ccc1C1CCN(CC2Cc3ccccc3CN2)CC1 (stereo not drawn) | 342 nM | 3.56 nM | 58.8 nM | 6.9 min | 96.1 | 200 nM | 
3 | CN1Cc2ccccc2CC1CN1CCC2(CCc3ccccc32)CC1 (stereo not drawn) | 58.2 nM | 18.9 nM |  |  | 3.08 |  | 
4 | CN1C(=O)c2ccccc2CC1CN1CCC2(CCc3ccccc32)CC1 (stereo not drawn) | 231 nM | > 250 nM |  |  | < 0.924 | 6960 nM | 
5 | Oc1ccc2c(c1)CC(CN1CCC3(CCc4ccccc43)CC1)NC2 (stereo not drawn) | 392 nM | 10.2 nM | 227 nM | 18 min |  |  | 
6 | Cc1cc(F)ccc1C1CCN(CC2Cc3c(Cl)ccc(O)c3CN2)CC1 (stereo not drawn) | > 450 nM | 3.03 nM | 28.7 nM | 21.6 min | > 143 | 970 nM | 
7 | Oc1ccc(Cl)c2c1CNC(CN1CCC3(CCc4ccccc43)CC1)C2 (stereo not drawn) | 68.8 nM | 2.2 nM | 21.3 nM | 15.3 min |  |  | 
8 | NC(=O)N1Cc2ccccc2CC1CN1CCC2(CCc3ccccc32)CC1 (stereo not drawn) | 108 nM | 18.1 nM |  |  | 5.97 |  | 
9 | CC(=O)N1Cc2ccccc2CC1CN1CCC2(CCc3ccccc32)CC1 (stereo not drawn) | 74.4 nM | 29.8 nM |  |  | 2.5 | 500 nM | 
10 | c1ccc2c(c1)CCC(CN1CCC3(CCc4ccccc43)CC1)C2 (stereo not drawn) | 289 nM | 5.55 nM | 683 nM |  | 52.1 |  | 71%
11 | Oc1cccc2c1CNC(CN1CCC3(CCc4ccccc43)CC1)C2 (stereo not drawn) | 288 nM | 2.4 nM | 53.9 nM | 12.2 min | 120 | 940 nM | 
12 | c1ccc2c(c1)CNC(CN1CCC3(CCc4ccccc43)CC1)C2 (stereo not drawn) | 225 nM | 8.5 nM | 248 nM | 6.6 min | 26.5 | > 1500 nM | 
13 | Oc1ccc(Br)c2c1CNC(CN1CCC3(CCc4ccccc43)CC1)C2 (stereo not drawn) | 139 nM | 1.74 nM | 35.1 nM | 9.6 min |  |  | 
14 | c1ccc2c(c1)CC(CN1CCC3(CCc4ccccc43)CC1)CO2 (stereo not drawn) | 49.1 nM | 5.65 nM | 122 nM | 3.1 min | 8.69 | 1500 nM | 
